Reference: ChEMBL document CHEMBL2086351, “Α-aryl-N-alkyl nitrones, as potential agents for stroke treatment: synthesis, theoretical calculations, antioxidant, anti-inflammatory, neuroprotective, and brain-blood barrier permeability properties” (J Med Chem, 2012)
Calls of active or inactive are those of the source. The rule behind the calls is not given here.

Key:
[1] = Antioxidant activity assessed as inhibition of AAPH-induced lipid peroxidation at 0.1 mM by UV spectrophotometric analysis; format: functional
[2] = Antioxidant activity against AAPH-induced lipid peroxidation assessed as induction time of inhibition at 0.1 mM; format: functional
[3] = Antioxidant activity assessed as Fe3+/ascorbic acid-induced hydroxyl radical scavenging activity at 0.1 mM after 30 mins; format: functional
Procedure, shortened: (§1)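 Tested in vitro at 0.1 mM. The hydroxyl radical line measures competition with DMSO for hydroxyl radicals. Superoxide was generated at pH 7.4 and read as nitroblue tetrazolium reduction to formazan at 560 nm. LOX inhibition was measured by UV absorbance enzyme assay with plant lipoxygenase.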

[4] = biological target: Lipoxygenase (Glycine max) (UniProt Q39829); test: Inhibition of soybean lipoxygenase assessed as conversion of sodium linoleate to 13-hydroperoxylinoleic acid at 0.1 mM by competitive inhibition assay; procedure, shortened: as §1
[5] = Neuroprotective activity in Sprague-Dawley rat primary cortical neurons assessed as reversal of oxygen-glucose deprivation-induced neuronal damage at 100 uM by treated 4 hrs after OGD challenge measured after 24 hrs MTT assay relative to control; format: functional, cell-based; settings: Cerebral cortex neuron
Procedure, shortened: (§2)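 Primary cerebral cortex neurons, cultured 6–8 days, underwent 4 h oxygen–glucose deprivation. Compounds (0.1 μM–10 mM range) were added at the start of a 24 h reperfusion. Viability was read by MTT with untreated control as 100%. Neuroprotection = % recovery from the reperfusion-only value (0%) to control (100%). Three to five independent experiments; mean ± SEM.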

[6] = Neuroprotective activity in Sprague-Dawley rat primary cortical neurons assessed as reversal of oxygen-glucose deprivation-induced neuronal damage at 10 uM by treated 4 hrs after OGD challenge measured after 24 hrs MTT assay relative to control; format: functional, cell-based; settings: Cerebral cortex neuron; procedure, shortened: as §2
[7] = Neuroprotective activity in Sprague-Dawley rat primary cortical neurons assessed as reversal of oxygen-glucose deprivation-induced neuronal damage at 10 uM by treated 4 hrs after OGD challenge measured after 24 hrs by LDH release assay relative to control; format: functional, Cerebral cortex neuron
Procedure, shortened: (§3)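 Primary cortical neurons, cultured 6–8 days, underwent 4 h oxygen–glucose deprivation followed by 24 h reperfusion. Compounds (1–250 μM) were added at reperfusion. Necrotic death was read as LDH release, normalized to untreated reperfusion cells as 100%. Four independent experiments; mean ± SEM; one-way ANOVA with Holm–Sidak post test.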

[8] = Permeability of the compound at pH 7.4 by PAMPA; format: ADME; settings: read-out: permeability
Procedure, shortened: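 PAMPA-BBB method of Di et al. (passive blood–brain barrier permeation). Effective permeability is reported as Pe in 10−6 cm s−1.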

Mus musculus = test: Neuroprotective activity in NMRI mouse assessed as protection against tert-butyl hydroperoxide-mediated lethality at 150 mg/kg, ip administered 30 mins before t-BHP challenge measured after 1 to 24 hrs; format: functional; settings: route intraperitoneal
[9] = Neuroprotective activity in Sprague-Dawley rat primary cortical neurons assessed as reversal of oxygen-glucose deprivation-induced neuronal damage at 1 uM by treated 4 hrs after OGD challenge measured after 24 hrs by LDH release assay relative to control; format: functional, Cerebral cortex neuron; procedure, shortened: as §3
[10] = Antioxidant activity assessed as superoxide anion radical scavenging activity at 0.1 mM after 10 mins by tetrazolium dye assay; format: functional; procedure, shortened: as §1
[11] = Induction of NO release in phosphate buffer at pH 7.4 at 0.1 mM by Griess assay in presence of L-cysteine; format: physicochemical; settings: pH 7.4, 100 µM
Procedure, shortened: (§4)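 Compounds at 100 μM final were dissolved in phosphate buffer pH 7.4 containing L-cysteine. Released NO was measured. Where indicated, 1 mM cysteine and a nitrate reductase/NADPH system were used. Sodium nitroprusside served as reference.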

[12] = Induction of NO release in phosphate buffer at pH 7.4 assessed as nitrite level at 0.1 mM by nitrate reductase/NADPH based Griess assay in presence of L-cysteine; format: physicochemical; settings: pH 7.4, 100 µM; procedure, shortened: as §4
[13] = system: Radical scavenging activity; test: Antioxidant activity assessed as DPPH radical scavenging activity at 0.5 mM after 2 hrs by spectrophotometric analysis; format: functional
Procedure, shortened: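 DPPH radical test, measuring initial absorbance and absorbance after reaction spectrophotometrically.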

[14] = Neuroprotective activity in Sprague-Dawley rat primary cortical neurons assessed as reversal of oxygen-glucose deprivation-induced neuronal damage at 100 uM by treated 4 hrs after OGD challenge measured after 24 hrs by LDH release assay relative to control; format: functional, Cerebral cortex neuron; procedure, shortened: as §3
[15] = Neuroprotective activity in Sprague-Dawley rat primary cortical neurons assessed as reversal of oxygen-glucose deprivation-induced neuronal damage treated 4 hrs after OGD challenge measured after 24 hrs MTT assay; format: functional, cell-based; settings: Cerebral cortex neuron; procedure, shortened: as §2
[16] = Neuroprotective activity in Sprague-Dawley rat primary cortical neurons assessed as reversal of oxygen-glucose deprivation-induced neuronal damage at 250 uM by treated 4 hrs after OGD challenge measured after 24 hrs by LDH release assay relative to control; format: functional, Cerebral cortex neuron; procedure, shortened: as §3

Structure (SMILES)	inhibition [1]	TIME [2]	Activity [3]	inhibition [4]	Activity [5]	Activity [6]	Activity [7]	Papp [8]	Activity (Mus musculus)	Activity [9]	Activity [10]	Activity [11]	Activity [12]	Activity [13]	Activity [14]	Activity [15]	Activity [16]
O=[N+]([O-])OCCCOc1ccc(/C=[N+](\[O-])Cc2ccccc2)cc1	81%	0.61 h	98%	30%	83%	77.6%	45.37%	220 nm/s	31%								
O=[N+]([O-])OCCOc1ccc(/C=[N+](\[O-])Cc2ccccc2)cc1	64%	0.767 h	100%	21%				168 nm/s	22%	47.48%							
CC(C)(C)/[N+]([O-])=C/c1c[nH]c2ccccc12	57%	0.36 h	59%	42%							15%	3%	4.5%				
COc1cc(Br)c(/C=[N+](\[O-])C(C)(C)C)cc1O	67%	0.12 h	72%								11%	2%	3%				
Cc1ccc2nc(Cl)c(/C=[N+](\[O-])Cc3ccccc3)cc2c1	37%	1.3 h	95%	inactive	105%	75.7%	63.01%		72%		23%			42.3%	66.82%		
CC(C)(C)/[N+]([O-])=C/c1cccnc1Cl	37%	0.497 h	30%	59%							5%	2%	4%				
COc1cc(Br)c(/C=[N+](\[O-])C(C)(C)C)cc1OC	47%	0.00867 h	90%								15%	1%	2%				
COc1ccc2c(c1)cc(/C=[N+](\[O-])C(C)(C)C)n2C	80%	0.73 h	79.5%	31%							5%	3%	5%				
COc1cc(Br)c(/C=[N+](\[O-])Cc2ccccc2)cc1O	89%	1.41 h									6%	2%	2%			inactive	
CC(C)(C)c1cc(/C=[N+](\[O-])Cc2ccccc2)cc(C(C)(C)C)c1O	61%	1.38 h	77%	inactive					82%		8%			81.9%	53.8%		56.95%
COc1cc(/C=[N+](\[O-])Cc2ccccc2)c(Br)cc1O	87%	0.697 h	78%	24%							3%	5%	6%				
CC(C)(C)c1cc(/C=[N+](\[O-])C(C)(C)C)cc(C(C)(C)C)c1O	9%	0.29 h		inactive					80%					78.6%			
COc1cc(Br)c(/C=[N+](\[O-])Cc2ccccc2)cc1OC	inactive	0.895 h		21%							16%	1%	1%				
CC(C)(C)/[N+]([O-])=C/c1ccc(OCCCO[N+](=O)[O-])cc1	49%	0.783 h	54%	57%					30%		2%			0.4%	55.57%		
CC(C)(C)/[N+]([O-])=C/c1ccc(OCCO[N+](=O)[O-])cc1		0 h	98%	19%					18%		19%			0.6%			79.21%
[O-]/[N+](=C\c1ccc(Br)o1)Cc1ccccc1		0 h		17%			114.17%		42%	61.87%				8.6%			
O=C(O)/C=C/c1ccc(O)c(O)c1											15%						
Cc1c(C)c2c(c(C)c1O)CCC(C)(C(=O)O)O2 (stereo unspecified)	63%	1.03 h	73%														
COc1cc(/C=[N+](\[O-])Cc2ccccc2)ccc1O	90%	1.47 h	52%									9%	10%			inactive	
CC(C)(C)/[N+]([O-])=C/c1ccc(Br)o1		0 h	95%	39%					37%					0%			96.26%
CC(Cc1ccc(O)c(O)c1)C(C)Cc1ccc(O)c(O)c1 (stereo unspecified)				40%													
C[N+](C)(C)CCOP(=O)(O)OP(=O)([O-])OC[C@H]1O[C@@H](n2ccc(N)nc2=O)[C@H](O)[C@@H]1O [CITICOLINE]					53.2%	87.4%									61.26%		84.64%
COc1cc(/C=[N+](/C)[O-])ccc1O	90%	0.3 h		59%							11%	7%	8%			inactive	
[O-]/[N+](=C\c1ccccc1)Cc1ccccc1	74%	0.42 h	97%								24%						
